# Experimental data published in ChEMBL document CHEMBL3112425, “Design, synthesis, and structure-activity relationship studies of a potent PACE4 inhibitor” (J Med Chem, 2014).
# How the values were obtained:
# [1] = Acute toxicity in human DU145 cells assessed as cell death/lysis at 100 uM after 4 hrs by LDH assay; type: cell-based, DU-145; conditions: read-out: INH
# How it was run: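 DU145 cells (RPMI 1640, 5% FBS, 37 °C, 5% CO2) plated; 24 h later peptides added at 100 μM. After 4 h, release of lactate dehydrogenase into the medium was quantified enzymatically with a commercial LDH cytotoxicity kit as the measure of acute membrane damage/lysis.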
# DU-145 = assay: Cytotoxicity against human DU145 cells up to 350 uM after 72 hrs by MTT assay; type: functional
# How it was run: (§1)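 Prostate cancer cells were kept in RPMI 1640 at 37 °C, 5% CO2, with 5% FBS for DU145 and 10% FBS for LNCaP and PC3. After 24 h, medium was changed and peptides added at various concentrations, up to 350 μM. Viability was read by MTT after 72 h treatment. IC50 from dose–response curves, triplicate, mean ± SEM.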
# Furin = Furin (Homo sapiens, UniProt P09958); assay: Inhibition of human recombinant furin expressed in drosophila schneider 2 cells using pyroGlu-Arg-Thr-Lys-Arg-AMC as substrate after 1 hr
# Chain of Furin (P09958 whole entry): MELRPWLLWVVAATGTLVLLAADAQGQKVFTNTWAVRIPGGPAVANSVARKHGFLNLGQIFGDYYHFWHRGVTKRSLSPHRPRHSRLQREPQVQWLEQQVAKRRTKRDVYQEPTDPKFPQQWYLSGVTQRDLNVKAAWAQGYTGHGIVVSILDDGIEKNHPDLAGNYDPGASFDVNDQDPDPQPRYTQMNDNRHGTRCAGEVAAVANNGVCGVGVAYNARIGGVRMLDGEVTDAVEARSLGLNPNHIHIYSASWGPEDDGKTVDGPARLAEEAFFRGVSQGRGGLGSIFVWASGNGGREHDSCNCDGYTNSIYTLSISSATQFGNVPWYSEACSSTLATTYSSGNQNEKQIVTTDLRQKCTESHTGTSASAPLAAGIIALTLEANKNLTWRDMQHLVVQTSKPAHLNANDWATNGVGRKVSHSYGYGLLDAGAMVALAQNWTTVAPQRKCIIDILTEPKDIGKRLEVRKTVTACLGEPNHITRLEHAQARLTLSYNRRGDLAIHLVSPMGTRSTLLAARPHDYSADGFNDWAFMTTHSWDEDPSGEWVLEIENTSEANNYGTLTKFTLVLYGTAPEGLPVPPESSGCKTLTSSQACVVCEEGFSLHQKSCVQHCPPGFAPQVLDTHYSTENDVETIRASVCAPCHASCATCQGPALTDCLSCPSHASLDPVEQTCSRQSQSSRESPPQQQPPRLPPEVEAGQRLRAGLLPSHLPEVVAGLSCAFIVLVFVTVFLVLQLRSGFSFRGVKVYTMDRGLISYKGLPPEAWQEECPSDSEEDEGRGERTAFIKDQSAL
# How it was run: (§2)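 Human enzymes were expressed in Drosophila S2 cells and purified. Fluorogenic pyroGlu-RTKR-AMC was used at fixed concentration with varied inhibitor, 37 °C over 1 h. Buffers: furin, 100 mM Hepes pH 7.5, 1 mM CaCl2, 1 mM β-mercaptoethanol, 1.8 mg/mL BSA; PACE4 and PC7, 20 mM Bis-Tris pH 6.5, 1 mM CaCl2, 1.8 mg/mL BSA; PC2, same buffer at pH 5.7. Ki from IC50 (Cheng–Prusoff), or apparent Ki (Morrison) for tight binders. Triplicate, mean ± SD.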
# PC-3 = assay: Cytotoxicity against human PC3 cells up to 350 uM after 72 hrs by MTT assay; type: functional; how it was run: as §1
# [2] = molecular target: T1, Proprotein convertase subtilisin/kexin type 6 (Homo sapiens, UniProt P29122); assay: Inhibition of human recombinant PACE4 expressed in drosophila schneider 2 cells using pyroGlu-Arg-Thr-Lys-Arg-AMC as substrate after 1 hr; how it was run: as §2
# T1 sequence (P29122 whole entry): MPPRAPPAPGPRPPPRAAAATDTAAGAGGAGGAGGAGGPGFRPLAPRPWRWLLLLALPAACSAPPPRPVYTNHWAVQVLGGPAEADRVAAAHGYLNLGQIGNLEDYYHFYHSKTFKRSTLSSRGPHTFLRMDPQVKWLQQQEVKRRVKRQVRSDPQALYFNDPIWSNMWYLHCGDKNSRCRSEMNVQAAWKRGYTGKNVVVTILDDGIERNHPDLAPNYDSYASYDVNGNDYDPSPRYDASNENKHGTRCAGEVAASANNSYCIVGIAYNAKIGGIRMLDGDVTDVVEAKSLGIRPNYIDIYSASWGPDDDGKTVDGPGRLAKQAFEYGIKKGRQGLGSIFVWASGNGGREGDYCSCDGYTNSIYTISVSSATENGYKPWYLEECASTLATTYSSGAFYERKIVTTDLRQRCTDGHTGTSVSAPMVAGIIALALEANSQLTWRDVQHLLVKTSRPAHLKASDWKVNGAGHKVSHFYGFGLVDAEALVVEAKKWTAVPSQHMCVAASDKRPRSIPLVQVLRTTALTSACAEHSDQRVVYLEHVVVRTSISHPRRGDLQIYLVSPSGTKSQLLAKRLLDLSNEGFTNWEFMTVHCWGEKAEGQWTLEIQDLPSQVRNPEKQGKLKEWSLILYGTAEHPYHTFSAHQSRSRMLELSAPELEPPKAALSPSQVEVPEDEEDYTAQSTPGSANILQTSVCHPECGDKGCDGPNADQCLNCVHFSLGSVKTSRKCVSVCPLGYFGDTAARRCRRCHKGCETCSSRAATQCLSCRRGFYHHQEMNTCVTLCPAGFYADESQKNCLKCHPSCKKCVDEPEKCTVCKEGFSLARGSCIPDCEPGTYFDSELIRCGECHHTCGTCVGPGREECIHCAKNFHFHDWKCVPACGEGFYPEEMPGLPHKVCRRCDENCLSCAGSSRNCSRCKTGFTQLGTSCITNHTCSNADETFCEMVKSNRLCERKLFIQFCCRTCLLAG
# LNCaP = assay: Cytotoxicity against human LNCAP cells up to 350 uM after 72 hrs by MTT assay; type: functional; how it was run: as §1
smiles,measurement,setting,value
CC(=O)N[C@H](CC(C)C)C(=O)N[C@H](CC(C)C)C(=O)N[C@H](CC(C)C)C(=O)N[C@H](CC(C)C)C(=O)N[C@@H](CCCNC(=N)N)C(=O)N[C@H](C(=O)N[C@@H](CCCCN)C(=O)N[C@@H](CCCNC(=N)N)C(N)=O)C(C)C,"cytotoxicity at 4 h, 100 µM",[1],< 5%
same,inhibition (INH),DU-145,<50%
same,Ki,Furin,7.3 µM
same,inhibition (INH),PC-3,<50%
same,Ki,[2],14 µM
same,inhibition (INH),LNCaP,<50%
